The nature of test [1]: inhibitors of TNFa-induced NFkB p65 translocation, primary screen, imaging, HUVEC, MLSMR starter and 10KST1 sets (AID 438;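 active means inhibition above 20% together with a positive visual image hit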;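 further: compound added about 3h40 before a 20 min TNFalpha stimulation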;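 on inhibition: signal is the nuclear over cytoplasmic p65 intensity ratio per well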). The following applies: HUVEC TNFa-induced p65 nuclear translocation; cell count: measured here: nuclei count (cytotoxicity indicator), at 2.08 µM; inhibition: at 2 µM, stronger effect = higher value, 0% TNFa-plus-vehicle, 100% no-TNFa wells.
Test [2] is described as follows: reduction of polyQ htt aggregates in cells – imaging, exon1htt(103Q)mCFP cells, high-content imaging, primary screen (AID 483;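 active means visual image review flags a hit and inhibition of aggregation exceeds 20%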;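 further: compound exposure lasted 3 days before fixation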;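 on nuclei count: percent of the per-plate median nuclei count of sample wells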). The following applies: exon1htt(103Q)mCFP cell line, aggregate imaging, at 2 µM; inhibition of aggregation: stronger effect = higher value; nuclei count: measured here: cell count, toxicity.
Test [3] can be described thus: endothelial E-selectin expression blockers – imaging, HUVEC, immunofluorescence, MLSMR starter and 10KST1 sets, primary screen (AID 487;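 active means visually confirmed hit in the image check and inhibition above 20%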;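 on inhibition: signal is fraction of cell area covered by stained E-selectin grains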;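 on nuclei count: 100% = median nuclei count of all wells on the same plate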). Particulars: HUVEC TNFalpha-induced E-selectin immunofluorescence imaging, at 2 µM; inhibition: stronger effect = higher value; nuclei count: measured here: cell number, toxicity.
The target of test [4] is Voltage-gated potassium channel subunit beta-2 (Rattus norvegicus) (UniProt P62483). Description: inhibitors of rat Kvbeta2 reductase activity – biochemical, NADPH fluorescence, primary screen (AID 622;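 active means fluorescence slope higher than the sample average by over 3 SD, cut at about -0.22 in these data, passing the limit was not always enough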;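 further: slope of raw intensity against log time taken from 70 to 1610 s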). The following applies: recombinant KvBeta, 4-cyanobenzaldehyde reduction, at 10 µM, stronger effect = higher value.
Test [5] has the same target. Description: enhancers of rat Kvbeta2 NADPH turnover – biochemical, NADPH fluorescence, primary screen (AID 623;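 active means NADPH fluorescence slope more negative than the mean of all samples by about 3 SD, 99.7% confidence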;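 further: fluorescence intensity change per second fitted from 20 to 320 s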). Particulars: Recombinant KvBeta, NADPH fluorescence decrease slope, 10 min; at 10 µM; stronger effect = lower value.
The target in test [6] is Muscarinic acetylcholine receptor M4 (Homo sapiens) (UniProt P08173). Description: M4-linked GIRK flux change, two-sided – cell-based, HEK293 M4/GIRK, thallium flux, BTC-AM, M4 allosteric agonist project, primary screen (AID 625;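 active means fluorescence slope after compound addition differing from the mean of all tested samples at 99.7% confidence, mostly higher but some lower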;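 further: thallium influx through GIRK channels coupled to M4 in HEK293 cells with BTC-AM dye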). Particulars: at 10 µM, actives lie on both sides. A digest of the protocol: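 Material: M4/GIRK1/GIRK2 stable HEK293 cell line. Medium: pH 7.3 thallium assay buffer. Dosing: single compound concentration, 10 µM final. Schedule: 1 h dye loading, 2 min kinetic read. Measured by: kinetic fluorescence with BTC-AM dye. Read-out: post-addition slope, 15–24 s, of baseline-normalized fluorescence. Benchmarks: carbachol and DMSO controls.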

Test [7] in a line: blockers of RIG-like receptor reporter activation – cell-based, Sendai virus stimulus, luciferase, 10K MLSCN set, TLR/RLR signaling modifier project, primary screen (AID 602276;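 active means inhibition at or above 50% at 10 µM; inactive means inhibition below 50%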;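 further: firefly luciferase from ISG56 promoter only with Renilla not read in this screen; 0% = Sendai virus plus DMSO and 100% = medium plus DMSO without virus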). The following applies: HEK293 RL24 IRF3 luciferase reporter, at 10 µM, stronger effect = higher value. (In general: In a reporter assay the amount or activity of a reporter protein is the signal.)
Test [8] is described as follows: TLR3 IRF3 reporter activation blockers – cell-based, poly I:C stimulus, luciferase, 10K MLSCN set, primary screen (AID 602277). Particulars: HEK293-TLR3 RL24 IRF3 luciferase reporter, at 10 µM, stronger effect = higher value.

The values that follow come from PubChem BioAssay.

Active and inactive are the calls of the source.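 How the source made its calls, unless noted: active means inhibition of the reporter signal at or above 50%; inactive means inhibition below 50%.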

As a reminder, the inhibition is the change of the read-out against control, counted positive when it falls.

Chain of Muscarinic acetylcholine receptor M4 (Homo sapiens) (P08173 whole entry, looked up): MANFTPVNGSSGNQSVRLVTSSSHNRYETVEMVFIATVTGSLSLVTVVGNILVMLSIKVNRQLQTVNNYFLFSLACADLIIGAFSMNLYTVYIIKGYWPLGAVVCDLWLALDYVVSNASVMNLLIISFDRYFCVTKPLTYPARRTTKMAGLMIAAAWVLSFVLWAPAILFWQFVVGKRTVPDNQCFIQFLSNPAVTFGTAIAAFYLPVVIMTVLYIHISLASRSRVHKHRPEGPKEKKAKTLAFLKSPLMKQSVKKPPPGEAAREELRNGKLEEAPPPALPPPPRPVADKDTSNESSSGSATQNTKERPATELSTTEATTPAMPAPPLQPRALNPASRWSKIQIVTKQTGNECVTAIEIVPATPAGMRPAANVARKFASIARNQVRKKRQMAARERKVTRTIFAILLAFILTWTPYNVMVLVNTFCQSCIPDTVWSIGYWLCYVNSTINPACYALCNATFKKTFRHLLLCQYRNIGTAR
Chain of Voltage-gated potassium channel subunit beta-2 (Rattus norvegicus) (P62483 whole entry, looked up): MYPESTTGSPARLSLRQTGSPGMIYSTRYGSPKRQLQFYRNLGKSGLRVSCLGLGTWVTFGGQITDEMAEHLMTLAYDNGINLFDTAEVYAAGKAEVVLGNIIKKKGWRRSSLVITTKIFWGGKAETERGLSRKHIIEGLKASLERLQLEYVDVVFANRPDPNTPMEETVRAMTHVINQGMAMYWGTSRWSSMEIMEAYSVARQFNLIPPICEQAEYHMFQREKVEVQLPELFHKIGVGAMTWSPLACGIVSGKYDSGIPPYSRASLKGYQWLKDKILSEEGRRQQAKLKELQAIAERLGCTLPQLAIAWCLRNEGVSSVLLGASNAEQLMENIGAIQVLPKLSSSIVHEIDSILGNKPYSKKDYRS

For the compound `CCn1c(SCC(N)=O)nc2c1c(=O)n(C)c(=O)n2C`, the cell count in test [1] came to 226. Also, the inhibition is 4.9% (inactive) in test [1], -57.2% (inactive) in test [3], 17.5% (inactive) in test [7] and 21.1% (inactive) in test [8]. Besides, in test [2], the inhibition of aggregation is 20.7% (inactive). Besides, the nuclei count in test [2] was 80.1%; in test [3], 152%. The fluorescence slope in test [4] is -0.422 (inactive); in test [6], 0.00578 (inactive). Besides, in test [5], the NADPH fluorescence slope is 2.5e-05 (inactive).
As to `CN(C(=O)CSc1nc2c(c(=O)[nH]1)CCCC2)C1CCCCC1`, in test [1], the cell count was 820. For the same compound, the inhibition was -0.9% (inactive) in test [1], -253% (inactive) in test [3], 4.83% (inactive) in test [7] and 18.3% (inactive) in test [8]. In addition, the inhibition of aggregation in test [2] is -33.2% (inactive). Also, the nuclei count in test [2] turned out to be 117%; in test [3], 120%. The fluorescence slope in test [4] is -0.504 (inactive); in test [6], 0.00553 (inactive). The NADPH fluorescence slope in test [5] was 4e-05 (inactive).
Regarding `COc1cccc(N2CCN(Cc3nc(N)nc(Nc4ccccc4OC)n3)CC2)c1`, the cell count in test [1] stood at 495. Besides, the inhibition was 2.9% (inactive) in test [1], 2.5% (inactive) in test [3], 19% (inactive) in test [7] and 17.2% (inactive) in test [8]. In test [2], the inhibition of aggregation was -8.8% (inactive). The nuclei count in test [2] is 97.2%; in test [3], 104%. Also, the fluorescence slope is -0.562 (inactive) in test [4] and 0.00593 (inactive) in test [6]. Also, the NADPH fluorescence slope in test [5] was -3.3e-05 (inactive).
With `CCN(CC)C(=O)Oc1ccccc1NC(C)=O`, in test [1], the cell count was 366. Further, the inhibition is -3.9% (inactive) in test [1], -63.5% (inactive) in test [3], 20.6% (inactive) in test [7] and 13.2% (inactive) in test [8]. In test [2], the inhibition of aggregation is 17.2% (inactive). In addition, the nuclei count stood at 85.8% in test [2] and 121% in test [3]. For the same compound, the fluorescence slope in test [4] was -0.221 (inactive); in test [6] it was 0.00764 (inactive). Further, the NADPH fluorescence slope in test [5] is 2.5e-07 (inactive).
`Cc1ccc(S(=O)(=O)NCC2CCC(C(=O)NCCCN3CCOCC3)CC2)cc1` (centres undefined): the cell count in test [1] amounted to 305. Also, the inhibition is 1.9% (inactive) in test [1], -24.4% (inactive) in test [3], 13% (inactive) in test [7] and 22.2% (inactive) in test [8]. The inhibition of aggregation in test [2] is 26.8% (inactive). Also, the nuclei count in test [2] turned out to be 80.7%; in test [3], 112%. Moreover, the values for the fluorescence slope in test [4] and in test [6] were -0.564 (inactive) and 0.00513 (inactive), respectively. Besides, the NADPH fluorescence slope in test [5] is -0.000104 (inactive).
Consider `S=c1[nH]nc(COc2ccccc2)n1C1CCCCC1`, for which the cell count in test [1] amounted to 552. The inhibition was 8% (inactive) in test [1], 48.2% (inactive) in test [3], -4.8% (inactive) in test [7] and 10.9% (inactive) in test [8]. Also, in test [2], the inhibition of aggregation is 18.7% (inactive). For the same compound, the nuclei count in test [2] was 91.7%; in test [3], 105%. For the same compound, the fluorescence slope is -0.553 (inactive) in test [4] and 0.0103 (inactive) in test [6]. Moreover, in test [5], the NADPH fluorescence slope was -3e-06 (inactive).
In the case of `O=c1c2ccccc2cnn1-c1nc2ccccc2s1`, the cell count in test [1] amounted to 480. In addition, the inhibition in test [1] was -1% (inactive); in test [3], -33.8% (inactive); in test [7], 20.5% (inactive); in test [8], 93.6% (active). Also, the inhibition of aggregation in test [2] is -5.1% (inactive). The nuclei count in test [2] turned out to be 98.1%; in test [3], 117%. Further, the values for the fluorescence slope in test [4] and in test [6] were -0.133 (inactive) and 0.00555 (inactive), respectively. Further, the NADPH fluorescence slope in test [5] is -1.6e-05 (inactive).
On to `CCOc1ccc(S(=O)(=O)Nc2ccccc2C(=O)Nc2ccccc2N2CCOCC2)cc1`, for which, in test [1], the cell count came out at 322. Besides, the inhibition in test [1] is -2.1% (inactive); in test [3] it was -24.9% (inactive); in test [7] it was 11.5% (inactive); in test [8], 25.7% (inactive). Further, the inhibition of aggregation in test [2] was 17.2% (inactive). The nuclei count in test [2] was 94.9%; in test [3], 106%. In addition, the fluorescence slope in test [4] is -0.522 (inactive); in test [6] it was 0.00582 (inactive). For the same compound, in test [5], the NADPH fluorescence slope is -3.2e-05 (inactive).
Turning to `O=C(COc1ccc2c(c1)OCO2)NC12CC3CC(CC(C3)C1)C2`, in test [1], the cell count was 337. Further, the inhibition was -3.7% (inactive) in test [1], -142% (inactive) in test [3], -38.5% (inactive) in test [7] and -35.6% (inactive) in test [8]. Further, in test [2], the inhibition of aggregation is 1.3% (inactive). Moreover, the nuclei count in test [2] came out at 91.5%; in test [3] it was 99.1%. Also, the fluorescence slope in test [4] is -0.411 (inactive); in test [6], 0.00898 (inactive). Also, the NADPH fluorescence slope in test [5] is -4.1e-05 (inactive).
In the case of `CN(C)S(=O)(=O)n1cnc(-c2ccccc2)c1-c1ccccc1`, the cell count in test [1] worked out at 382. Moreover, the inhibition in test [1] was 2.8% (inactive); in test [3], -26.1% (inactive); in test [7], 11.2% (inactive); in test [8], 20.5% (inactive). For the same compound, the inhibition of aggregation in test [2] was 10.1% (inactive). The figures for the nuclei count in test [2] and in test [3] were 100% and 107%, respectively. For the same compound, the figures for the fluorescence slope in test [4] and in test [6] were -0.497 (inactive) and 0.00475 (inactive), respectively. The NADPH fluorescence slope in test [5] is -9.7e-06 (inactive).
In the case of `O=C(NCc1cccnc1)c1ccccc1Br`, the cell count in test [1] amounted to 397. Besides, the inhibition in test [1] was -0.5% (inactive); in test [3] it was -18.8% (inactive); in test [7], 15.2% (inactive); in test [8] it was 20.8% (inactive). In addition, the inhibition of aggregation in test [2] was 4.6% (inactive). For the same compound, the nuclei count in test [2] was found to be 104%; in test [3] it was 112%. For the same compound, the fluorescence slope in test [4] is -0.521 (inactive); in test [6], 0.00504 (inactive). Moreover, the NADPH fluorescence slope in test [5] is -1.1e-05 (inactive).
Turning to `CC(=O)c1ccc(NC(=O)c2noc3c2CCCCC3)cc1`, the cell count in test [1] was 214. For the same compound, the inhibition was 2.3% (inactive) in test [1], -10.4% (inactive) in test [3], -32.5% (inactive) in test [7] and -114% (inactive) in test [8]. The inhibition of aggregation in test [2] was -0.6% (inactive). Further, the results for the nuclei count in test [2] and in test [3] were 108% and 118%, respectively. The results for the fluorescence slope in test [4] and in test [6] were -0.512 (inactive) and 0.00493 (inactive), respectively. Besides, the NADPH fluorescence slope in test [5] is -6e-05 (inactive).
With `Cc1ccc(Cn2c(C)nc3c(c2=O)c2nc4ccccc4nc2n3Cc2ccco2)cc1`, the cell count in test [1] was determined as 623. Further, the inhibition in test [1] is -5.4% (inactive); in test [3] it was -33.1% (inactive); in test [7], 16.5% (inactive); in test [8], 28.3% (inactive). In addition, the inhibition of aggregation in test [2] was -11% (inactive). The values for the nuclei count in test [2] and in test [3] were 111% and 91.7%, respectively. For the same compound, the values for the fluorescence slope in test [4] and in test [6] were -0.557 (inactive) and 0.00181 (inactive), respectively. Besides, in test [5], the NADPH fluorescence slope was -5.9e-05 (inactive).
For the compound `O=S(=O)(c1ccccc1)N1CCN(C2CCCCCCC2)CC1`, in test [1], the cell count worked out at 221. In addition, the inhibition in test [1] is 9.7% (inactive); in test [3], -53.1% (inactive); in test [7], -8.03% (inactive); in test [8] it was -10% (inactive). In test [2], the inhibition of aggregation is 9% (inactive). The values for the nuclei count in test [2] and in test [3] were 80.6% and 148%, respectively. The fluorescence slope in test [4] is -0.479 (inactive); in test [6], 0.00309 (inactive). Further, the NADPH fluorescence slope in test [5] is -1.1e-05 (inactive).
